Data from ChEMBL document CHEMBL3862030, “Identification of the minimum PAR4 inhibitor pharmacophore and optimization of a series of 2-methoxy-6-arylimidazo[2,1-b][1,3,4]thiadiazoles” (Bioorg Med Chem Lett, 2016).
Values belong to the molecule of their own block, whether it stands above or below them. Calls of active or inactive are those of the source. No cut-off for these calls is given here.

Experiments:
[1] = target: T1, Proteinase-activated receptor 4 (Homo sapiens, UniProt Q96RI0); experiment: Antagonist activity at PAR4 in human platelets assessed as inhibition of activating peptide-induced PAC1 binding response preincubated for 20 mins followed by agonist addition for 20 mins by FITC-based flow cytometric analysis
T1 sequence (Q96RI0 whole entry): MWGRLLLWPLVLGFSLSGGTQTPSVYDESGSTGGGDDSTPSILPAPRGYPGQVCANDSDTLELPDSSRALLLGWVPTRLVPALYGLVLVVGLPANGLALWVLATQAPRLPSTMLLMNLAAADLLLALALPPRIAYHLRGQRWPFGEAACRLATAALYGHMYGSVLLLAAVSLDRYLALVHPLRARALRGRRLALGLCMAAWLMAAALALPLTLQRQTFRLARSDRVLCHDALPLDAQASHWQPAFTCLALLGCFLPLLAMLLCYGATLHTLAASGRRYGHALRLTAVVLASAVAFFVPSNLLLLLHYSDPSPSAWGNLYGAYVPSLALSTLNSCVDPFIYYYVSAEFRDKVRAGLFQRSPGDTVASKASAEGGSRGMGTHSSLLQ
Summary of the method: (§1)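 Human platelets were activated with 200 μM PAR4-AP. The read-outs were PAC-1 binding and P-selectin exposure, measured by flow cytometry.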

[2] = target: T2, Proteinase-activated receptor 4 (Homo sapiens) (UniProt Q96RI0); experiment: Ratio of IC50 for PAR4 in human platelets assessed as inhibition of gamma-thrombin-induced PAC1 binding response to IC50 for PAR4 in human platelets assessed as inhibition of activating peptide-induced PAC1 binding response
T2 sequence (whole entry): T1 sequence (Q96RI0 whole entry)

[3] = target: T1, Proteinase-activated receptor 4; experiment: Antagonist activity at PAR4 in human platelets assessed as inhibition of gamma-thrombin-induced PAC1 binding response preincubated for 20 mins followed by agonist addition for 20 mins by FITC-based flow cytometric analysis
Summary of the method: (§2)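 Human platelets were stimulated with γ-thrombin at 100 nM. Activation was read by flow cytometry as PAC-1 binding and P-selectin surface expression.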

[4] = test system: Platelet; experiment: Antiplatelet activity in human platelets assessed as inhibition of gamma thrombin-induced aggregation at 10 uM preincubated for 20 mins followed by gamma thrombin addition measured for 10 mins by aggregometer; type: functional, cell-based
Summary of the method: (§3)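 Aggregation was monitored for 10 min, with final % aggregation taken at that point. Data are means±SEM of at least three independent experiments, compared to controls by paired t-test.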

[5] = target: T1, Proteinase-activated receptor 4; experiment: Antagonist activity at PAR4 in human platelets assessed as inhibition of activating peptide-induced P-selectin activation; summary of the method: as §1
[6] = target: T3, Proteinase-activated receptor 1 (Homo sapiens, UniProt P25116); experiment: Antagonist activity at PAR1 in human platelets assessed as inhibition of activating peptide-induced P-selectin activation
T3 sequence (P25116 whole entry): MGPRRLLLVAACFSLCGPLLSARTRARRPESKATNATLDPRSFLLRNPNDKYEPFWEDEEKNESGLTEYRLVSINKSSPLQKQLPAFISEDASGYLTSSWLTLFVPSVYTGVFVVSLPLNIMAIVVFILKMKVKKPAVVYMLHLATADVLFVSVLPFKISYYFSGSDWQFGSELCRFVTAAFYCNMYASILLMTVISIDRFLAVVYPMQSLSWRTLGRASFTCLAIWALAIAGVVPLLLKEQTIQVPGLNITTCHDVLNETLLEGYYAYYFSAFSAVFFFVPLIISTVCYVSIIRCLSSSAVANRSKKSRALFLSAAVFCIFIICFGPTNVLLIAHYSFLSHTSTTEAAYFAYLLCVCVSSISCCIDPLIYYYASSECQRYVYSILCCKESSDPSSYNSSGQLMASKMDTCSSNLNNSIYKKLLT

[7] = target: T3, Proteinase-activated receptor 1; experiment: Antagonist activity at PAR1 in human platelets assessed as inhibition of activating peptide-induced PAC1 binding response
[8] = test system: Platelet; experiment: Antiplatelet activity in human platelets assessed as inhibition of activating peptide-induced aggregation at 316 to 1000 nM preincubated for 20 mins followed by activating peptide addition measured for 10 mins by aggregometer; type: functional, cell-based; summary of the method: as §3
[9] = target: T1, Proteinase-activated receptor 4; experiment: Antagonist activity at PAR4 in human platelets assessed as inhibition of gamma-thrombin-induced P-selectin activation; summary of the method: as §2
[10] = Fraction unbound in rat plasma at 5 uM after 4 hrs by equilibrium dialysis method; type: ADME, cell-free
[11] = test system: Platelet; experiment: Antiplatelet activity in human platelets assessed as inhibition of gamma thrombin-induced aggregation at 316 nM to 3.16 uM preincubated for 20 mins followed by gamma thrombin addition measured for 10 mins by aggregometer; type: functional, cell-based; summary of the method: as §3
[12] = Lipophilicity, log P of the compound; type: physicochemical; conditions: octanol/water
[13] = Intrinsic clearance in human liver microsomes at 1 uM preincubated for 5 mins followed by NADPH addition measured after 3 to 45 mins by LC/MS/MS analysis; type: ADME; conditions: read-out: CLH
[14] = Fraction unbound in human plasma at 5 uM after 4 hrs by equilibrium dialysis method; type: ADME, cell-free
[15] = test system: Platelet; experiment: Antiplatelet activity in human platelets assessed as inhibition of activating peptide-induced aggregation at 100 to 316 nM preincubated for 20 mins followed by activating peptide addition measured for 10 mins by aggregometer; type: functional, cell-based; conditions: 316 nM to 1 uM, in the assay text read “316 nM to 1 uM” for “100 to 316 nM”; summary of the method: as §3
[16] = Intrinsic clearance in rat liver microsomes at 1 uM preincubated for 5 mins followed by NADPH addition measured after 3 to 45 mins by LC/MS/MS analysis; type: ADME; conditions: read-out: CLH
[17] = target: T2, Proteinase-activated receptor 4 (Homo sapiens); conditions: 31.6 to 316 nM
[18] = Fraction unbound in rat plasma; type: ADME, cell-free
[19] = Fraction unbound in human plasma; type: ADME, cell-free
[20] = target: T2, Proteinase-activated receptor 4 (Homo sapiens); conditions: 31.6 to 1000 nM
[21] = target: T1, Proteinase-activated receptor 4; experiment: Antagonist activity at PAR4 (unknown origin) assessed as inhibition of gamma-thrombin-induced receptor activation
[22] = target: T1, Proteinase-activated receptor 4; experiment: Antagonist activity at PAR4 (unknown origin) assessed as inhibition of activating peptide-induced receptor activation

- IC50 [1]: 437 nM
SMILES: COc1nn2cc(-c3ccccc3Cl)nc2s1

- IC50 [1]: > 10000 nM
SMILES: COc1nn2cc(-c3ccc(O)cc3)nc2s1

- IC50 [1]: 57.2 nM
SMILES: COc1nn2cc(-c3ccc(C)cc3)nc2s1

- Fu [10]: 0.006 to 0.014
- inhibition [20]: Active
- logP [12]: > 4
- CLint scaled at 1 µM [13]: 13.6 to 19.9 mL/min/kg
- Fu [14]: 0.006 to 0.014
- CLint scaled at 1 µM [16]: 46.3 to 58.3 mL/min/kg
SMILES: COc1nn2cc(-c3ccc(Cl)cc3)nc2s1
- inhibition [11]: Active
- inhibition [8]: Active

- IC50 [1]: 675 nM
SMILES: COc1nn2cc(-c3cccc(F)c3)nc2s1

- IC50 [1]: > 10000 nM
SMILES: COc1nn2cc(-c3cccc([N+](=O)[O-])c3)nc2s1

- IC50 [1]: 757 nM
SMILES: COc1nn2cc(-c3ccccc3)nc2s1

- IC50 [3]: > 10000 nM
- IC50 [1]: 72.8 nM
SMILES: COc1nn2cc(-c3cccc(Cl)c3)nc2s1

- IC50 [1]: 937 nM
SMILES: COc1nn2cc(-c3ccc(C#N)cc3)nc2s1

Continued, molecule first:

SMILES: CN(C)c1nn2cc(-c3c(F)cccc3F)nc2s1
- IC50 [1]: 3400 nM

SMILES: COc1nn2cc(-c3cc4cc(OC(F)(F)F)ccc4n3C)nc2s1
- Ratio IC50 [2]: 50
- IC50 [3]: 1000 nM
- inhibition [4]: Active
- IC50 [5]: 20 nM
- IC50 [6]: > 10 µM
- IC50 [7]: > 10 µM
- inhibition [8]: Active
- IC50 [1]: 20 to 21 nM
- IC50 [9]: 1000 nM

SMILES: COc1nn2cc(-c3ccc(C(F)(F)F)cc3)nc2s1
- Fu [10]: 0.006 to 0.014
- inhibition [11]: Active
- logP [12]: > 4
- CLint scaled at 1 µM [13]: 13.6 to 19.9 mL/min/kg
- Fu [14]: 0.006 to 0.014
- inhibition [15]: Active
- CLint scaled at 1 µM [16]: 46.3 to 58.3 mL/min/kg
- inhibition [17]: Active

SMILES: COc1cc(OCc2csc(-c3ccccc3)n2)c2cc(-c3cn4nc(OC)sc4n3)oc2c1
- fraction unbound [18]: < 0.001
- fraction unbound [19]: < 0.001

SMILES: COc1nn2cc(-c3ccc(S(C)(=O)=O)cc3)nc2s1
- IC50 [1]: 1200 nM

SMILES: COc1nn2cc(-c3ccc(OC(F)F)cc3)nc2s1
- IC50 [3]: 2540 nM

SMILES: COc1nn2cc(-c3cc4ccccc4o3)nc2s1
- IC50 [21]: 58.8 nM
- IC50 [22]: 1.69 nM

SMILES: COc1ccc(-c2cn3nc(OC)sc3n2)cc1
- IC50 [1]: 592 nM

SMILES: COc1nn2cc(-c3cc(C(F)(F)F)cc(C(F)(F)F)c3)nc2s1
- IC50 [3]: 5620 nM

SMILES: COc1nn2cc(-c3ccccc3[N+](=O)[O-])nc2s1
- IC50 [1]: 4840 nM

SMILES: COc1nn2cc(-c3ccc(OC(F)(F)F)cc3)nc2s1
- Fu [10]: 0.006 to 0.014
- inhibition [11]: Active
- logP [12]: > 4
- CLint scaled at 1 µM [13]: 13.6 to 19.9 mL/min/kg
- Fu [14]: 0.006 to 0.014
- inhibition [15]: Active
- CLint scaled at 1 µM [16]: 46.3 to 58.3 mL/min/kg
- inhibition [17]: Active

SMILES: CNc1nn2cc(-c3c(F)cccc3F)nc2s1
- IC50 [1]: > 10000 nM
